Paper PMC6482957 (Nature structural & molecular biology, 2018)
Changes are numbered by the printed parent chain. Numbers in names are those of the source.

Legend:
p300-ZZ = assay: 1H,15N HSQC NMR titration, p300-ZZ; assay type: binding, human
Outline: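 Human p300 ZZ (aa 1663–1713) carried an N-terminal His-tag and was expressed in BL21(DE3) RIL in M9 with 15NH4Cl and 0.05 mM ZnCl2. Induction was 0.2 mM IPTG, overnight at 18 °C. Protein was Ni-NTA purified and the tag cleaved. 0.1 mM sample in 20 mM Tris-HCl pH 7.0, 100 mM NaCl, 5 mM DTT, 8% D2O. Unlabeled HAT domain (1:2) was added first, then H3 peptide; chemical shift changes were monitored at 298K.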

[1] = target: T1, human p300 ZZ domain (aa 1663–1713) (human, UniProt Q09472 1663-1713); assay: crystal structure
T1 sequence: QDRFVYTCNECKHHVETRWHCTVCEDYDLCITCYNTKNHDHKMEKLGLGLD

[2] = target: T1, human p300 ZZ domain (aa 1663–1713); assay: NMR titration
[3] = target: T2, p300 HAT-ZZ domain (aa 1287–1713, Y1467F) (human, UniProt Q09472 1287-1713, Y1467F); assay: NMR titration
T2 sequence: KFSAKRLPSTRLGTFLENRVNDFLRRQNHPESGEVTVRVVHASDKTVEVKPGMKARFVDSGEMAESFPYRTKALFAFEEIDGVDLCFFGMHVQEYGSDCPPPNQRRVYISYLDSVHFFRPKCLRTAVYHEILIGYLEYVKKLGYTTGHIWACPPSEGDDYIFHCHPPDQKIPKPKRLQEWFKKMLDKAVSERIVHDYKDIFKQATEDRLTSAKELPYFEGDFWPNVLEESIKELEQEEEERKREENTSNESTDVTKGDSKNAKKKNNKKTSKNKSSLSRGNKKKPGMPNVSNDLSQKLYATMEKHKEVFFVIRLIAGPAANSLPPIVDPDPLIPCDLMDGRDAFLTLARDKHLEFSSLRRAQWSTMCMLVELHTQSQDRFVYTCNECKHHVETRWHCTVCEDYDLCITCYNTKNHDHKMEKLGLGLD

chromatin in H1299 cells = assay: Chromatin association of FLAG-p300BRPHZT; assay type: cell-based, human; conditions: H1299 stable cells, ChIP-western and salt fractionation
Outline: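 H1299 cells stably expressing FLAG-p300-BRPHZT variants were used. For protein-ChIP, cells were formaldehyde-crosslinked and nuclear lysates sonicated, then pulled down overnight at 4 °C on anti-FLAG M2 agarose. Beads were washed in low-salt, high-salt and LiCl buffers, and bound protein was read by western blot. For salt fractionation, cells were swollen in hypotonic HEPES buffer and nuclei isolated, then nuclei were extracted 30 min at 4 °C in glycerol wash buffer with 75 mM NaCl and the supernatant collected.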

[4] = test system: histone acetylation in H1299 cells; assay: Histone acetylation levels in H1299 stable cells; assay type: cell-based, human; conditions: n = 3; for H3K4, H3K9 and H4 acetylation / Increase of H3K18 and H3K27 acetylation: p300-BRPHZT
[5] = test system: chromatin of H1299 cells (FLAG, H3K18ac, H3K27ac); assay: ChIP-seq / ChIP-qPCR in H1299 stable cells; assay type: cell-based, human; conditions: for Chromatin binding / H3K18ac and H3K27ac occupancies: ChIP-seq, H1299
Outline: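 H1299 cells (RPMI, 10% FBS) were lentivirally transduced with FLAG-p300-BRPHZT (wild type or mutant) and blasticidin-selected for 4–6 days. Cells were crosslinked with 1% formaldehyde for 10 min, quenched with 125 mM glycine, and nuclei were lysed in 1% SDS buffer and sonicated. Chromatin was immunoprecipitated overnight at 4 °C with 2–4 μg antibody, washed in low-salt, high-salt and LiCl buffers, and reverse-crosslinked. DNA went to SYBR qPCR (IgG or H3 normalization, two negative-control loci) or sequencing.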

[6] = test system: BD-RING-PHD (BRP) region of p300; assay: 1H,15N HSQC NMR titration, p300 BD-RING-PHD; assay type: binding, human; conditions: 15N-labeled BD-RING-PHD, 298K, pH 7.0

## H4_1–9(Ser1): H4_1–9(Ser1) (SGRGKGGKG)
p300-ZZ; authors' conclusion from NMR titration
  Binding to p300-ZZ: almost negligible binding

## ARTKQT [histone H3 tail (residues 1–6)]
[1]
  binding result: binds

## VRTKQT [H3A1V1–6]
[2]
  fold reduction in binding against the peptide with Ala1: ~3 fold

B1: p300 BD-RING-PHD region (aa 1047–1278) (domain or fragment)
chain: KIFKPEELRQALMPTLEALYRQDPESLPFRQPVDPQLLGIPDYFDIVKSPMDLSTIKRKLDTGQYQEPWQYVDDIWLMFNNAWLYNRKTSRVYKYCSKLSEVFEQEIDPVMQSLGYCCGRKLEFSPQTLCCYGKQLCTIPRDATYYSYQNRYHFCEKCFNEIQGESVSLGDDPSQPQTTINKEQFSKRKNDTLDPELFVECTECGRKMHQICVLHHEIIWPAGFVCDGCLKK
[3]
  binding result: binds

B2: N1671A: p300 BRPHZT loss-of-function mutation of ZZ (protein)
chain: TQSSPAPGQSKKKIFKPEELRQALMPTLEALYRQDPESLPFRQPVDPQLLGIPDYFDIVKSPMDLSTIKRKLDTGQYQEPWQYVDDIWLMFNNAWLYNRKTSRVYKYCSKLSEVFEQEIDPVMQSLGYCCGRKLEFSPQTLCCYGKQLCTIPRDATYYSYQNRYHFCEKCFNEIQGESVSLGDDPSQPQTTINKEQFSKRKNDTLDPELFVECTECGRKMHQICVLHHEIIWPAGFVCDGCLKKSARTRKENKFSAKRLPSTRLGTFLENRVNDFLRRQNHPESGEVTVRVVHASDKTVEVKPGMKARFVDSGEMAESFPYRTKALFAFEEIDGVDLCFFGMHVQEYGSDCPPPNQRRVYISYLDSVHFFRPKCLRTAVYHEILIGYLEYVKKLGYTTGHIWACPPSEGDDYIFHCHPPDQKIPKPKRLQEWYKKMLDKAVSERIVHDYKDIFKQATEDRLTSAKELPYFEGDFWPNVLEESIKELEQEEEERKREENTSNESTDVTKGDSKNAKKKNNKKTSKNKSSLSRGNKKKPGMPNVSNDLSQKLYATMEKHKEVFFVIRLIAGPAANSLPPIVDPDPLIPCDLMDGRDAFLTLARDKHLEFSSLRRAQWSTMCMLVELHTQSQDRFVYTCAECKHHVETRWHCTVCEDYDLCITCYNTKNHDHKMEKLGLGLDDESNNQQAAATQSPGDSRRLSIQRCIQSLVHACQCRNANCSLPSCQKMKRVVQHTKGCKRKTNGGCPICKQLIALCCYHAKHCQENKCPVPFCLNIKQKLRQQQLQHRLQQAQMLRR
modifications: left off: FLAG, end not stated, kept
Chromatin in H1299 cells
  Association of p300 BRPHZT with chromatin: substantially reduced
[4]
  H3K4, H3K9 and H4 acetylation: without affecting
  Increase of H3K18 and H3K27 acetylation: greatly attenuated
[5]
  Chromatin binding: incapable of gaining the chromatin binding
  H3K18ac and H3K27ac occupancies: no increase

B3: D1690A (protein)
chain: B2 chain with A637N, D656A
modifications: left off: FLAG, end not stated, kept
Chromatin in H1299 cells
  Association of p300 BRPHZT with chromatin: substantially reduced
[4]
  H3K4, H3K9 and H4 acetylation: without affecting
  Increase of H3K18 and H3K27 acetylation: greatly attenuated
[5]
  Chromatin binding: incapable of gaining the chromatin binding
  H3K18ac and H3K27ac occupancies: no increase

B4: N1132A: p300 BRPHZT BD mutation that abrogates acetyllysine binding (protein)
chain: B2 chain with N98A, A637N
modifications: left off: FLAG, end not stated, kept
Chromatin in H1299 cells
  Association of p300 BRPHZT with chromatin: substantially reduced
[5]; ChIP-qPCR, H1299, n = 3
  p300-BRPHZT occupancy and H3K18ac and H3K27ac levels at target gene regions: decrease

B5: HAT domain: p300 HAT domain (aa 1287–1663, Y1467F) (protein)
chain: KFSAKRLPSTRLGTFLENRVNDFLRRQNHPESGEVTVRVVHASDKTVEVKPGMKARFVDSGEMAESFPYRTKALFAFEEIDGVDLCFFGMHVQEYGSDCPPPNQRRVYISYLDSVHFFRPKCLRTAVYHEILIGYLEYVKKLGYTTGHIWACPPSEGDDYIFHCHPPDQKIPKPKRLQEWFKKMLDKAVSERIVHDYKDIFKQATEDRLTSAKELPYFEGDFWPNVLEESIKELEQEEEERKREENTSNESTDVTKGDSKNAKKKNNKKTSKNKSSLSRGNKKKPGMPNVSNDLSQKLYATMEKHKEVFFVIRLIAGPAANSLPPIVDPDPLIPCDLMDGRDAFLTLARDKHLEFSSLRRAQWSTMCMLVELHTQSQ
modifications: left off: His-tag, N-terminal, cleaved
p300-ZZ; HSQC, 298K, pH 7.0, HAT (1:2 molar ratio) added first, then peptide
  Resonance perturbations in p300-ZZ in presence of HAT domain: very small changes in ZZ
p300-ZZ; HSQC, p300-ZZ with unlabeled HAT (1:2 molar ratio)
  Interaction between isolated HAT and ZZ domains: interact only weakly
[6]
  Interaction with BD-RING-PHD: rapid disappearance of resonances

B6: HAT-ZZ: HAT-ZZ domain (aa 1287–1713, Y1467F) (protein)
chain: T2 sequence
modifications: left off: His-tag, N-terminal, cleaved
[6]
  Interaction with BD-RING-PHD: weakened

B7: WT p300-BRPHZT: p300 BD-RING-PHD-HAT-ZZ-TAZ2 region (BRPHZT, amino acids 1035–1830) (protein)
chain: B2 chain with A637N
modifications: left off: FLAG, end not stated, kept
[4]; whole cell extract
  Global levels of acetylation at all sites tested: increased
[5]
  H3K18ac and H3K27ac occupancies: evident increase
[5]; M2 Flag antibody, H1299, MACS p ≤1e−8
  Number of p300-BRPHZT binding sites (FLAG ChIP-seq): 679
